Experiments:
Type in all cases: functional
[1] = system: Rattus norvegicus; assay: In vivo biological activity against HDL relative to gemfibrozil in male Sprague-Dawley rats
How it was run: (§1)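 Compounds given in the diet to groups of six rats for 8 days, after a 7-day lead-in; dose expressed as mg/kg/day. At termination, rats anesthetized with CO2 and bled from the carotid artery, and serum separated. Values are % change or ratio versus gemfibrozil (set = 1), each relative to an untreated control group; significance P < 0.05.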

[2] = system: Rattus norvegicus; assay: In vivo biological activity against Apo A-I relative to gemfibrozil in male Sprague-Dawley rats; how it was run: as §1
[3] = system: Rattus norvegicus; assay: Percentage change in total cholesterol was determined in vivo in male Sprague-Dawley rats; how it was run: as §1
[4] = system: Rattus norvegicus; assay: Dose administered for testing biological activity in vivo in male Sprague-Dawley rats; how it was run: as §1
[5] = system: Rattus norvegicus; assay: Percentage change in total triglycerides was determined in vivo in male Sprague-Dawley rats; how it was run: as §1

SMILES | Activity [1] | Activity [2] | Change [3] [%] | Dose [4] [mg/kg/day] | Change [5] [%]
Cc1ccc(Cl)cc1/N=C(\S)NCC(C)(C)C(N)=O | 0.57 | 1.15 | -3 | 41 | -49
Cc1ccc(C)c(OCCCC(C)(C)C(=O)O)c1 [GEMFIBROZIL] | 1 | 1 | -23 | 46 | -43
Cc1ccc(Cl)cc1/N=C(\S)NCCO | 0.61 | 1.06 | 40 | 52 | -56
Cc1ccc(C)c(N/C(S)=N/CC(C)(C)C(=O)O)c1 | 0.54 | 0.93 | 73 | 78 | 69
COc1ccc(Cl)cc1/N=C(\S)NCC(C)(C)C(=O)O | 0.62 | 0.27 | 9 | 77 | -28
Cc1ccc(Cl)cc1/N=C(\S)NCC1(C(=O)O)CCCC1 | 1.09 | 0.55 | 41 | 67 | -61
Cc1ccc(Cl)cc1/N=C(\S)NCC1(C(=O)O)CCC1 | 1.19 | 0.49 | 36 | 76 | -39
Cc1ccc(Cl)cc1/N=C(\S)NCC1(C(=O)O)CCCCC1 | 0.73 | 0.32 | 21 | 88 | -54
Cc1ccc(Cl)cc1/N=C(\S)N1CCCC(C)(C(=O)O)C1 (stereo not given) | 0.33 | -0.16 | 14 | 81 | 15
Cc1ccc(Cl)cc1NC(=O)NCC(C)(C)C(=O)O | 0.36 | 0.32 | 74 | 73 | -21
COC(=O)C(C)(C)C/N=C(\S)Nc1cc(Cl)ccc1C | 0.93 | 1.81 | -12 | 74 | -12
